Assay outcomes: PubChem, Broad Institute
Compounds with a hit are over-represented: about 1.9% of the library has one in this group of screens.
RAD52 inh: RAD52 (human) annealing inhibition; P43351; inhibition, % at 18.7 µM; 0.46% of 360,000 active; recombinant RAD52 DNA annealing, FRET fluorescence;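 active = every replicate showing at least 50% inhibition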
Cneo AK release: Cryptococcus neoformans lysis via adenylate kinase release. C. neoformans lysis, adenylate kinase release luminescence, 4 h; normalised: neutral wells 0, clomiphene wells 100. lysis activity, % at 15 µM. 0.2% of 360,000 active. AID 651654;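 active = mean lysis activity across replicates of at least 80%, whatever share of replicates individually reach that level; inactive = mean lysis activity below 80%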
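Material – log-phase Cryptococcus neoformans yeast cells · Input – 5 × 10^6 yeast cells/mL · Medium – fresh YPD growth medium · Doses – single compound concentration per well · Timing – static 4 h at 37 °C with compound, 1 h detection · Detection – adenylate kinase release luminescence · Read-out – signal increase indicating cell lysis · Control set – Clomiphene as positive lysis control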
RAD54 inh: blocks human RAD54 Holliday junction branch migration. Q92698. FAM/BHQ fluorescence. inhibition, % at 10.4 µM. 0.14% of 360,000 active;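 active = mean normalized replicate activity at least 40 and at least half of replicates scoring 40 or more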;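 also: 0% = median of neutral control wells and 100% = median of positive control wells; inhibitors cause a drop in the FAM fluorescence signal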
Target sequence (Q92698 whole entry, looked up): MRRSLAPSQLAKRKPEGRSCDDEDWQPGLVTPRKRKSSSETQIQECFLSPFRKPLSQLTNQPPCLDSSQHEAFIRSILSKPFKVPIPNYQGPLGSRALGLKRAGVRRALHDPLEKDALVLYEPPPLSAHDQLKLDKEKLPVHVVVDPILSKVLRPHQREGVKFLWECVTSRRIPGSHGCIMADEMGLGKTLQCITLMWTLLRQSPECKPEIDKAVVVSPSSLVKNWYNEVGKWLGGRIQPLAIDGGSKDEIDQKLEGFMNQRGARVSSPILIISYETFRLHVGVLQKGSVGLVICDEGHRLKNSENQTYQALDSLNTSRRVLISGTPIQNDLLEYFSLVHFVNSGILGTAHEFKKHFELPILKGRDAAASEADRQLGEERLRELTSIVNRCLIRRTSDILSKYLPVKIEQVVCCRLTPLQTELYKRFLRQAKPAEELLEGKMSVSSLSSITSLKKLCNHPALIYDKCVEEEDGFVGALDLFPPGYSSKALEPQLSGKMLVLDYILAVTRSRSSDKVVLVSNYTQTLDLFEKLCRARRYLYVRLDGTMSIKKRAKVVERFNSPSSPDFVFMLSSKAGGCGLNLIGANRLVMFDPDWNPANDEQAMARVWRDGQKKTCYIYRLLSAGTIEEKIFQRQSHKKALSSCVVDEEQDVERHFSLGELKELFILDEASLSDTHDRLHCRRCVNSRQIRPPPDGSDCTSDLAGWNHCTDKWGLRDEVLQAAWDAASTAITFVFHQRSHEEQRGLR
rRNA inh HTS: selective bacterial rRNA inhibition in E. coli; E. coli WT GFP vs humanized-ribosome RFP mutants, fluorescence, 24 h; active compounds read low; DMSO median 0, no signal -100; AID 720706; GFP signal change (wild-type ribosome), % (no concentration beside the values); 1.6% of 350,000 active;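 active = significant combined selectivity score with lowered wild-type GFP, culture density cut under 30%, mutant RFP and density less affected; inactive = any of these conditions unmet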
PglD DTNB: inhibitors of Campylobacter jejuni PglD acetyltransferase; purified PglD enzyme, DTNB colorimetric CoA detection; inhibition, % at 12.5 µM; 0.098% of 360,000 active; AID 602405; in the data active = inhibition above about 16%, passing the limit was not always enough
* marks the source's active call; other numbers are inactive results; / = no result shown; ! = a repeat was not active.

SMILES	RAD52 inh	Cneo AK release	RAD54 inh	rRNA inh HTS	PglD DTNB
Cc1cc(C)n(CCCC(=O)O)n1	-26	-1	2	14	2
C[C@H]1CN([C@@H](C)CO)C(=O)Cc2cc(NC(=O)Nc3ccccc3)ccc2O[C@H]1CN(C)C(=O)Nc1ccc2c(c1)OCO2	3	102*	1	2	0
Cc1noc(C)c1NC(=O)Nc1ccc2c(c1)C(=O)N([C@H](C)CO)C[C@H](C)[C@H](CN(C)CC1CCCCC1)O2	17	93*	3	1	-2
CNC(=O)C[C@H]1CC[C@H]2[C@H](COc3ccc(NC(=O)Nc4ccccc4)cc3C(=O)N2C)O1	7	94*	7	2	3
C[C@@H]1CN(C)C(=O)c2cccc(NS(C)(=O)=O)c2O[C@@H]1CN(C)C	/	/	/	1	/
CCCNC(=O)Nc1ccc2c(c1)C(=O)N(C)C[C@H](OC)[C@H](C)CN(C(=O)CC)[C@@H](C)CO2	/	0	-5	2	3
C[C@H](CO)N1C[C@H](C)[C@H](CN(C)Cc2ccc3c(c2)OCO3)OCCCC[C@H](C)Oc2ccc(NC(=O)Nc3cccc4ccccc34)cc2C1=O	/	4	6	-14	-2
O=c1c(Cc2ccc(Cl)cc2Cl)c(O)ccn1Cc1ccncc1	-12	/	/	-35*	/
C[C@H](CO)N1C[C@H](C)[C@H](CN(C)C(=O)c2ccccc2)OCCCC[C@H](C)Oc2ccc(NC(=O)c3ccccc3)cc2C1=O	-5	-1	1	-4	-1
CC(C)NC(=O)Nc1ccc2c(c1)C(=O)N([C@H](C)CO)C[C@@H](C)[C@H](CN(C)S(=O)(=O)c1ccc(Cl)cc1)O2	5	-3	56*	-1	4
C[C@@H]1CN([C@@H](C)CO)S(=O)(=O)c2ccc(/C=C/c3ccccc3)cc2O[C@@H]1CN(C)C(=O)Nc1ccc(F)cc1	-1	9	-8	2	1
CC1(C)CC(N2CCCC2)=CC(=[N+]2CCCCCC2)C1	-10	/	/	-21*	/
COC(=O)N/N=C/c1cn(Cc2ccccc2Cl)c2ccccc12	2	/	/	-26*	/
COc1ccc(CCNC(=O)c2cc(-c3cc(C)cc(C)c3O)n[nH]2)cc1OC	-17	-3	-2	-24	1
O=C(CC(=O)NCc1cccnc1)NCc1cccnc1	/	0	5	/	-7
C[C@@H](NC(=O)C[C@H]1C[C@@H]2c3cc(NC(=O)C4CCC4)ccc3O[C@@H]2[C@H](CO)O1)c1ccccc1	2	/	/	1	/
Cc1ccc(NC(=O)COC(=O)Cc2cccs2)c(Br)c1	-15	2	-10	-1	1
COc1ccc(NC(=O)C2C(c3ccccc3)C2(Cl)Cl)cc1 (stereo not given)	-12	/	/	-39*	/
CCC(CO)n1c(=S)[nH]c2cc(OC)c(OC)cc2c1=O (stereo not given)	2	14	4	-22*	5
CC(C)C(=O)Nc1cc(S(=O)(=O)Nc2ccc(Cl)cc2)ccc1Cl	-11	/	/	1	/
O=C(O)/C=C/C(=O)Nc1ccc(Cl)cc1C(=O)c1ccccc1	-6	2	-5	-23*	1
CCC1=NN(C(=O)C(=O)Nc2ccccc2OC)C(O)(C(F)(F)F)C1 (stereo not given)	/	-2	0	/	3
C[C@@H]1CN([C@@H](C)CO)C(=O)c2cc(NC(=O)C3CC3)ccc2O[C@H]1CN(C)CC1CCCCC1	15	100*	8	3	-3
COc1ccc(NC(=O)N2CCCCN3[C@H](CO)[C@@H](c4ccc(C#Cc5ccccc5)cc4)[C@@H]3C2)cc1	71*	4	4	/	2
O=C1CCCc2ccc3ccccc3c21	-3	1	5	/	-5
SMILES	RAD52 inh	Cneo AK release	RAD54 inh	rRNA inh HTS	PglD DTNB
COc1ccc(/C=N/Nc2nc3ccccc3[nH]2)cc1OC	13	-4	13	-44	1
O=S(=O)(Nc1ccc(-c2nc3cccnc3s2)cc1)c1cc(F)ccc1F	-26	/	/	-20*	/
C[C@@H]1CCCCO[C@@H](CN(C)C(=O)C2CCCCC2)[C@H](C)CN([C@@H](C)CO)C(=O)c2cc(NC(=O)C3CCCCC3)ccc2O1	2	-1	-4	-27	0
COc1ccccc1Nc1nc(C)c(C(=O)Nc2ccccc2)s1	-26	-2	2	-32*	1
CN(C)C(=O)C[C@H]1CC[C@H]2[C@@H](COc3ccc(NC(=O)C4CC4)cc3C(=O)N2C)O1	-4	1	6	1	2
O=C(C[C@H]1C[C@@H]2c3cc(NC(=O)C4CCOCC4)ccc3O[C@@H]2[C@@H](CO)O1)NCc1cccnc1	-8	5	4	5	-2
O=C(C[C@@H]1CC[C@H]2[C@@H](COC[C@H](O)CN2Cc2ccccc2F)O1)NC1CCC1	/	97*	4	1	19
O=C(C1CC1)N1[C@@H](CO)[C@@H]2c3ccccc3N(S(=O)(=O)c3ccccc3)C[C@@H]21	-11	0	-6	-3	-3
Cc1ccccc1C(=O)NC(CC(C)C)C(=O)Nc1ccc(S(N)(=O)=O)cc1 (stereo not given)	-6	/	/	-24*	/
c1ccc2c(C3=NNC(=NC4CCCCC4)SC3)c[nH]c2c1	-4	/	/	-34*	/
O=C(N=Nc1c(O)[nH]c2ccc(Br)cc12)c1ccccc1-n1cccc1	-5	-2	6	-29*	-2
CSc1ncnc2c1ncn2CCCNc1ccc(C)c(C)c1	1	/	/	-26*	/
Cc1cc(C)nc(/N=C(/NC(=O)c2ccccc2)Nc2ccccc2)n1	/	-1	-4	/	-2
Cc1ccc(S(=O)(=O)NC[C@H]2CC[C@@H]3[C@@H](CN3Cc3cc(-c4ccccc4)on3)O2)cc1	-6	/	/	/	/
C[C@H](CO)N1C[C@H](C)[C@H](CN(C)Cc2ccccc2)OCCCC[C@H](C)Oc2ccc(NS(=O)(=O)c3cccs3)cc2C1=O	13	91*	-3	2	0
C(=N\Nc1nc2ccccc2[nH]1)/c1cccc2nccnc12	-2	-3	8	-31*	2
